In PubChem BioAssay AID493053 (Broad Institute, 2011):
“And” between values parts separate entries of the source, which are not always exact repeats. Equal entries are not always repeated. The source made the active and inactive calls.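 Rule for the calls: active = signal falling with dose, half-maximal concentration at or below ten times the highest valid dose tested; inconclusive = flat curve with loss between 30% and 70%, or a poor fit; inactive = the rest, including flat or rising curves.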

test system: BJeLR fibroblasts viability, Alamar Blue fluorescence, 48 h; assay: viability loss in BJeLR fibroblasts, dose response, BJeLR cells, dry powder, set 2 (AID 493053); conditions: not given
In short: (§1)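 buffer or medium = DMEM/M199 plus heat-inactivated FBS | timing = 48 h compound treatment at 37 °C, ~16 h Alamar Blue | detection = Alamar Blue fluorescence, 544/590 nm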

Compound	AC50
Cc1onc(C(=O)N2CCN(C(c3ccc(Cl)cc3)c3ccc(Cl)cc3)CC2)c1[N+](=O)[O-]	71 nM
Cc1onc(C(=O)N2CCCN(C(c3ccccc3)c3ccccc3)CC2)c1[N+](=O)[O-]	773 nM
Cc1onc(C(=O)N2CCN(C(c3ccccc3)c3ccc(Cl)cc3)CC2)c1[N+](=O)[O-] (stereo not drawn)	129 nM
Cc1onc(C(=O)N2CCN(C(c3ccccc3)c3ccccc3)CC2)c1[N+](=O)[O-]	2270 nM and 1030 nM
Cc1onc(C(=O)N2CCN(C(c3ccc(F)cc3)c3ccc(F)cc3)CC2)c1[N+](=O)[O-]	183 nM
O=C(NCCNC(c1ccccc1)c1ccccc1)c1ccc([N+](=O)[O-])o1	39100 nM
Cc1onc(C(=O)NCCNC(c2ccccc2)c2ccccc2)c1[N+](=O)[O-]	21600 nM
Cc1onc(C(=O)N2CCN(Cc3ccccc3)CC2)c1[N+](=O)[O-]	65300 nM
O=C(c1ccc([N+](=O)[O-])o1)N1CCN(C(c2ccc(F)cc2)c2ccc(F)cc2)CC1	50800 nM
COc1ccc(C(c2ccc(OC)cc2)N2CCN(C(=O)c3noc(C)c3[N+](=O)[O-])CC2)cc1	1570 nM

test system: not listed separately; assay: as above; conditions: BJeLR fibroblasts viability, Alamar Blue fluorescence, 48 h; at 48 µM (top of the series)
In short: as §1

Compound	activity change, negative = viability loss
Cc1onc(C(=O)N2CCN(C(c3ccccn3)c3ccccn3)CC2)c1[N+](=O)[O-]	9.75% (inactive)
Cc1onc(C(=O)N2CCN(C(c3ccncc3)c3ccncc3)CC2)c1[N+](=O)[O-]	8.19% (inactive)
Cc1onc(C(=O)N2CCN(C(c3ccccc3)c3ccccc3)CC2)c1NS(C)(=O)=O	15.2% (inactive)
O=C(c1noc2ccccc12)N1CCN(C(c2ccccc2)c2ccccc2)CC1	3.47% (inactive)
O=[N+]([O-])c1ccc(CN2CCN(C(c3ccccc3)c3ccccc3)CC2)o1	2.87% (inactive)
O=C(c1ccc([N+](=O)[O-])o1)N1CCCN(C(c2ccccc2)c2ccccc2)CC1	-4.17% (inactive)
Cc1onc(C(=O)N2CCN(C(c3ccccc3)c3ccccc3)CC2)c1Br	11.7% (inactive)
CC(=O)Nc1c(C(=O)N2CCN(C(c3ccccc3)c3ccccc3)CC2)noc1C	11.2% (inactive)
Cc1onc(C(=O)N2CCN(C(c3ccccc3)c3ccccc3)CC2)c1C	15.3% (inactive)
Cc1oc(C)c(C(=O)N2CCN(C(c3ccccc3)c3ccccc3)CC2)c1C	12.2% (inactive)
Cc1onc(C(=O)N2CCN(C(c3ccccc3)c3ccccc3)CC2)c1N	10.4% (inactive)
CC(C)c1onc(C(=O)N2CCN(C(c3ccccc3)c3ccccc3)CC2)c1[N+](=O)[O-]	2.95% (inactive)
Cc1ccc(C(=O)N2CCN(C(c3ccccc3)c3ccccc3)CC2)c([N+](=O)[O-])c1	14.9% (inactive)

same assay, conditions: BJeLR fibroblasts viability, Alamar Blue fluorescence, 48 h; at 68 µM (top of the series)

Compound	activity change, negative = viability loss
Cc1onc(C(=O)N2CCOCC2)c1[N+](=O)[O-]	-1.92% (inactive)
Cc1cc(C(=O)N2CCN(Cc3ccccc3)CC2)no1	4.49% (inactive)
Cc1onc(C(=O)NCc2ccc(F)cc2)c1[N+](=O)[O-]	-1.57% (inactive)
CCOC(=O)N1CCN(C(=O)c2noc(C)c2[N+](=O)[O-])CC1	-2.12% (inactive)
COc1ccccc1N1CCN(C(=O)c2noc(C)c2[N+](=O)[O-])CC1	-5.96% (inactive)
